In PubChem BioAssay AID493096 (Broad Institute, 2011):
“And” between values parts separate entries of the source, which are not always exact repeats. Equal entries are not always repeated. The source made the active and inactive calls.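 How the source made its calls: active means signal drops and an active concentration is fitted at or below ten times the top valid dose of that sample; inconclusive means flat fit between -70 and -30%, or poor fit quality; inactive means the rest.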

Legend:
[1] = reduction of constitutive QS bioluminescence – strain BB721, dry powder, set 2, counter-screen for LuxS inhibitor project, dose response (AID 493096); details: Vibrio harveyi BB721 quorum sensing luminescence, 9 h; at 16 µM (top of the series)
Method in brief: (§1)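 Buffer or medium – AB medium · System – Vibrio harveyi BB721, strain with quorum sensing constitutively on · Quantity – culture at initial OD600 0.0005 · Schedule – compound exposure of 9 h at 30 °C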

[2] = tested on: Vibrio harveyi BB721 quorum sensing luminescence, 9 h; assay: as above
Method in brief: as §1

Row | Compound | activity change, negative = inhibition [1] | AC50 [2]
1 | CCc1ccc(C(=O)Nc2ccc(Br)cn2)cc1 | -2.33% (inactive) | –
2 | Cc1cccc(NC(=O)c2ccc(Oc3ccccc3)cc2)n1 | – | 14.9 µM
3 | Cc1cccc(NS(=O)(=O)c2ccc(Oc3ccccc3)cc2)n1 | – | 11.1 µM and 15.4 µM
4 | CCc1ccc(S(=O)(=O)Nc2ccc(Br)cn2)cc1 | – | 14.8 µM
5 | COc1cc(NC(=O)CN2C(=O)NC(c3ccccc3)(c3ccccc3)C2=O)cc(OC)c1 | – | 0.769 µM and 1.14 µM
6 | O=C1C=C/C(=C/Br)O1 | – | 6.86 µM
